Laboratory results as given in ChEMBL document CHEMBL1255444, “In vitro antibacterial activities of JNJ-Q2, a new broad-spectrum fluoroquinolone” (Antimicrob Agents Chemother, 2010).
Values after ≈ are worked out from the molar mass of the structure shown. Active and inactive are the calls of the source. The rule behind the calls is not given here.

Tests used:
Staphylococcus aureus [1] = assay: Antibacterial activity against methicillin-resistant Staphylococcus aureus isolate OC17042 harboring gyrA S84L/G106D, parC S80F and parE D732N mutant gene assessed as >= 4 fold increase in bactericidal activity by broth microdilution method in presence of 20 ug/ml reserpine; format: functional, organism-based
Staphylococcus aureus [2] = assay: Antibacterial activity against methicillin-resistant Staphylococcus aureus isolate OC11696 assessed as >= 4 fold increase in bactericidal activity by broth microdilution method in presence of 20 ug/ml reserpine; format: functional, organism-based
Staphylococcus aureus [3] = assay: Antibacterial activity against methicillin-resistant Staphylococcus aureus isolate OC4222 harboring gyrA S84L and parC S80F mutant gene assessed as >= 4 fold increase in bactericidal activity by broth microdilution method in presence of 20 ug/ml reserpine; format: functional, organism-based
Staphylococcus aureus [4] = assay: Antibacterial activity against methicillin-resistant Staphylococcus aureus isolate OC12501 assessed as >= 4 fold increase in bactericidal activity by broth microdilution method in presence of 20 ug/ml reserpine; format: functional, organism-based
Staphylococcus aureus [5] = assay: Antibacterial activity against methicillin-resistant Staphylococcus aureus isolate OC8530 harboring gyrA S84L and parC I143V mutant gene assessed as >= 4 fold increase in bactericidal activity by broth microdilution method in presence of 20 ug/ml reserpine; format: functional, organism-based
Staphylococcus aureus [6] = assay: Antibacterial activity against methicillin-resistant Staphylococcus aureus isolate OC8525 harboring wild type quinolone resistance-determining region assessed as >= 4 fold increase in bactericidal activity by broth microdilution method in presence of 20 ug/ml reserpine; format: functional, organism-based
Staphylococcus aureus [7] = assay: Antibacterial activity against methicillin-resistant Staphylococcus aureus isolate OC11521 harboring gyrA S84L/S85P, parC E84G mutant gene assessed as >= 4 fold increase in bactericidal activity by broth microdilution method in presence of 20 ug/ml reserpine; format: functional, organism-based
Streptococcus pneumoniae [8] = assay: Antibacterial activity against Streptococcus pneumoniae ATCC 49619 by broth microdilution method; format: functional
Procedure, shortened: (§1)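 MICs by CLSI M07-A7 broth microdilution in cation-adjusted Mueller-Hinton medium. For S. pneumoniae the medium was supplemented with 5% lysed horse blood. CLSI quality control strains were run alongside as appropriate.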

Citrobacter freundii = assay: Antibacterial activity against Citrobacter freundii by broth microdilution method; format: functional; procedure, shortened: as §1
Serratia marcescens = assay: Antibacterial activity against Serratia marcescens by broth microdilution method; format: functional; procedure, shortened: as §1
Haemophilus influenzae = assay: Antibacterial activity against Haemophilus influenzae by broth microdilution method; format: functional; procedure, shortened: as §1
Escherichia coli = assay: Antibacterial activity against ciprofloxacin-resistant Escherichia coli by broth microdilution method; format: functional
Procedure, shortened: (§2)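 CLSI M07-A7 broth microdilution MIC. Medium was cation-adjusted Mueller-Hinton broth. For S. pneumoniae it was Mueller-Hinton supplemented with 5% lysed horse blood. CLSI quality-control strains were included as appropriate.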

Proteus mirabilis = assay: Antibacterial activity against Proteus mirabilis by broth microdilution method; format: functional; procedure, shortened: as §1
Moraxella catarrhalis = assay: Antibacterial activity against Moraxella catarrhalis by broth microdilution method; format: functional; procedure, shortened: as §1
Streptococcus pneumoniae [9] = assay: Antibacterial activity against ciprofloxacin-resistant Streptococcus pneumoniae by broth microdilution method; format: functional; procedure, shortened: as §2
Klebsiella pneumoniae = assay: Antibacterial activity against Klebsiella pneumoniae by broth microdilution method; format: functional; procedure, shortened: as §1
[10] = test system: Staphylococcus epidermidis; assay: Antibacterial activity against methicillin-susceptible Staphylococcus epidermidis by broth microdilution method; format: functional
Pseudomonas aeruginosa = assay: Antibacterial activity against Pseudomonas aeruginosa ATCC 27853 by broth microdilution method; format: functional; procedure, shortened: as §1
Klebsiella aerogenes = assay: Antibacterial activity against Enterobacter aerogenes by broth microdilution method; format: functional; procedure, shortened: as §1
[11] = test system: Staphylococcus epidermidis; assay: Antibacterial activity against methicillin-resistant Staphylococcus epidermidis by broth microdilution method; format: functional
Providencia stuartii = assay: Antibacterial activity against Providencia stuartii by broth microdilution method; format: functional; procedure, shortened: as §1
Enterobacter cloacae = assay: Antibacterial activity against Enterobacter cloacae by broth microdilution method; format: functional
[12] = test system: Staphylococcus epidermidis; assay: Antibacterial activity against methicillin-, ciprofloxacin-resistant Staphylococcus epidermidis by broth microdilution method; format: functional
Staphylococcus aureus [13] = assay: Antibacterial activity against methicillin-, ciprofloxacin-resistant Staphylococcus aureus by broth microdilution method; format: functional; procedure, shortened: as §2
Staphylococcus aureus [14] = assay: Antibacterial activity against methicillin-resistant Staphylococcus aureus by broth microdilution method; format: functional; procedure, shortened: as §2
Enterococcus faecium = assay: Antibacterial activity against Enterococcus faecium by broth microdilution method; format: functional; procedure, shortened: as §1
Staphylococcus aureus [15] = assay: Antibacterial activity against methicillin-susceptible Staphylococcus aureus by broth microdilution method; format: functional
Staphylococcus aureus [16] = assay: Antibacterial activity against Staphylococcus aureus […] by broth microdilution method; format: functional; procedure, shortened: as §2
Enterococcus faecalis = assay: Antibacterial activity against Enterococcus faecalis ATCC 29212 by broth microdilution method; format: functional; procedure, shortened: as §1

## CC[n+]1c(-c2ccccc2)c2cc(N)ccc2c2ccc(N)cc21
Staphylococcus aureus [1]
  Activity: Active
Staphylococcus aureus [2]
  Activity: Active
Staphylococcus aureus [3]
  Activity: Active
Staphylococcus aureus [4]
  Activity: Active
Staphylococcus aureus [5]
  Activity: Active
Staphylococcus aureus [6]
  Activity: Active
Staphylococcus aureus [7]
  Activity: Active

## CCn1cc(C(=O)O)c(=O)c2cc(F)c(N3CCNCC3)cc21
Staphylococcus aureus [1]
  Activity: Active
Staphylococcus aureus [2]
  Activity: Active
Staphylococcus aureus [3]
  Activity: Active
Staphylococcus aureus [4]
  Activity: Active
Staphylococcus aureus [5]
  Activity: Active
Staphylococcus aureus [6]
  Activity: Active
Staphylococcus aureus [7]
  Activity: Active

## CC[C@H]1OC(=O)[C@H](C)[C@@H](O[C@H]2C[C@@](C)(OC)[C@@H](O)[C@H](C)O2)[C@H](C)[C@@H](O[C@@H]2O[C@H](C)C[C@H](N(C)C)[C@H]2O)[C@](C)(O)C[C@@H](C)C(=O)[C@H](C)[C@@H](O)[C@]1(C)O [ERYTHROMYCIN]
Streptococcus pneumoniae [8]
  MIC50: 0.06 µg/mL (≈ 0.0818 µM)
  MIC90: 16 µg/mL (≈ 21.8 µM)

## CO/N=C1\CN(c2nc3c(cc2F)c(=O)c(C(=O)O)cn3C2CC2)CC1CN (stereo not drawn) [GEMIFLOXACIN]
Streptococcus pneumoniae [8]
  MIC50: 0.03 µg/mL (≈ 0.077 µM)
  MIC90: 0.5 µg/mL (≈ 1.28 µM)
Citrobacter freundii
  MIC50: 1 µg/mL (≈ 2.57 µM)
  MIC90: > 4 µg/mL
Serratia marcescens
  MIC50: 0.25 µg/mL (≈ 0.642 µM)
  MIC90: 0.5 µg/mL (≈ 1.28 µM)
Haemophilus influenzae
  MIC50: ≤ 0.004 µg/mL
  MIC90: 0.008 µg/mL (≈ 0.0205 µM)
Escherichia coli
  MIC50: 32 µg/mL (≈ 82.2 µM)
  MIC90: 64 µg/mL (≈ 164 µM)
Proteus mirabilis
  MIC50: 0.12 µg/mL (≈ 0.308 µM)
  MIC90: 0.25 µg/mL (≈ 0.642 µM)
Moraxella catarrhalis
  MIC: ≤ 0.015 µg/mL
  MIC50: ≤ 0.015 µg/mL
  MIC90: ≤ 0.015 µg/mL

## C[C@H]1COc2c(N3CCN(C)CC3)c(F)cc3c(=O)c(C(=O)O)cn1c23.C[C@H]1COc2c(N3CCN(C)CC3)c(F)cc3c(=O)c(C(=O)O)cn1c23.O [LEVOFLOXACIN]
Streptococcus pneumoniae [9]
  MIC50: 16 µg/mL
  MIC90: 64 µg/mL
Klebsiella pneumoniae
  MIC50: 0.06 µg/mL
  MIC90: 0.12 µg/mL
[10]
  MIC: 0.12 µg/mL
  MIC50: 0.12 µg/mL
  MIC90: 0.25 µg/mL
Pseudomonas aeruginosa
  MIC: 0.5 µg/mL
  MIC50: 0.5 µg/mL
  MIC90: 2 µg/mL
Klebsiella aerogenes
  MIC50: 0.06 µg/mL
  MIC90: 0.06 µg/mL
[11]
  MIC50: 8 µg/mL
  MIC90: 16 µg/mL
Escherichia coli
  MIC50: 16 µg/mL
  MIC90: 64 µg/mL
Providencia stuartii
  MIC50: 16 µg/mL
  MIC90: 64 µg/mL
Enterobacter cloacae
  MIC50: 0.06 µg/mL
  MIC90: 0.12 µg/mL
[12]
  MIC50: 16 µg/mL
  MIC90: 16 µg/mL

## CC1(C)S[C@@H]2[C@H](NC(=O)Cc3ccccc3)C(=O)N2[C@H]1C(=O)O [PENICILLIN G]
Streptococcus pneumoniae [8]
  MIC50: 0.06 µg/mL (≈ 0.179 µM)
  MIC90: 2 µg/mL (≈ 5.98 µM)

## CN[C@H](CC(C)C)C(=O)N[C@H]1C(=O)N[C@@H](CC(N)=O)C(=O)N[C@H]2C(=O)N[C@H]3C(=O)N[C@H](C(=O)N[C@H](C(=O)O)c4cc(O)cc(O)c4-c4cc3ccc4O)[C@H](O)c3ccc(c(Cl)c3)Oc3cc2cc(c3O[C@@H]2O[C@H](CO)[C@@H](O)[C@H](O)[C@H]2O[C@H]2C[C@](C)(N)[C@H](O)[C@H](C)O2)Oc2ccc(cc2Cl)[C@H]1O [VANCOMYCIN]
Staphylococcus aureus [13]
  MIC50: 1 µg/mL (≈ 0.69 µM)
  MIC90: 1 µg/mL (≈ 0.69 µM)
[10]
  MIC50: 2 µg/mL (≈ 1.38 µM)
  MIC90: 2 µg/mL (≈ 1.38 µM)
Staphylococcus aureus [14]
  MIC50: 1 µg/mL (≈ 0.69 µM)
  MIC90: 1 µg/mL (≈ 0.69 µM)
[11]
  MIC50: 2 µg/mL (≈ 1.38 µM)
  MIC90: 2 µg/mL (≈ 1.38 µM)
Enterococcus faecium
  MIC50: > 16 µg/mL
  MIC90: > 16 µg/mL
Staphylococcus aureus [15]
  MIC50: 1 µg/mL (≈ 0.69 µM)
  MIC90: 2 µg/mL (≈ 1.38 µM)
Staphylococcus aureus [16]
  MIC50: 1 µg/mL (≈ 0.69 µM)
  MIC90: 1 µg/mL (≈ 0.69 µM)
Enterococcus faecalis
  MIC50: 2 µg/mL (≈ 1.38 µM)
  MIC90: > 16 µg/mL
[12]
  MIC50: 2 µg/mL (≈ 1.38 µM)
  MIC90: 2 µg/mL (≈ 1.38 µM)
